The text below walks through data of ChEMBL document CHEMBL1123293, “Potent vasopressin antagonists lacking the proline residue at position 7” (J Med Chem, 1986).

Assay [1] concerns the target Vasopressin V2 receptor (Sus scrofa) (UniProt P32307). Briefly: Affinity for vasopressin V2-receptor of porcine renal medullary membrane. The format is tissue-based. The following applies: Renal medulla. Summed up:
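Porcine renal medullary membrane preparation; displacement of [³H]LVP binding. K_bind calculated from the IC50 by the competitive-inhibition relation Kb = IC50/(1 + L/K_D), with K_D taken as the dissociation constant of [³H]LVP.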

Another assay deals with Rattus norvegicus. As to the kind of experiment: Dose required to decrease urine osmolality in rats from the hydropenic levels (~1500 mOsm/kg of H20) 300 mOsm/kg H20. In kind it is functional. Summed up: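 Male rats were deprived of food and water overnight to give a stable hydropenic state (urine osmolality ~1500 mOsm/kg H₂O). Rats were kept in metabolism cages, four per cage, and given vehicle or one of four doses. Urine volume and osmolality were measured. ED (µg/kg) to lower Uosm to 300 mOsm/kg H₂O was averaged from one to three dose-response curves per peptide.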

The target in the next assay is Vasopressin V2 receptor (Sus scrofa, UniProt P32307). As to the kind of experiment: Inhibition of LVP stimulated adenylate cyclase activity in pig kidney medullary membrane. In kind it is functional, cell membranes. In outline: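 LVP-stimulated adenylate cyclase in pig kidney medullary membranes. The inhibition constant K_i was derived from the competitive-inhibition equation. Values are the mean of triplicate determinations.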
Vasopressin V2 receptor, sequence (P32307 whole entry): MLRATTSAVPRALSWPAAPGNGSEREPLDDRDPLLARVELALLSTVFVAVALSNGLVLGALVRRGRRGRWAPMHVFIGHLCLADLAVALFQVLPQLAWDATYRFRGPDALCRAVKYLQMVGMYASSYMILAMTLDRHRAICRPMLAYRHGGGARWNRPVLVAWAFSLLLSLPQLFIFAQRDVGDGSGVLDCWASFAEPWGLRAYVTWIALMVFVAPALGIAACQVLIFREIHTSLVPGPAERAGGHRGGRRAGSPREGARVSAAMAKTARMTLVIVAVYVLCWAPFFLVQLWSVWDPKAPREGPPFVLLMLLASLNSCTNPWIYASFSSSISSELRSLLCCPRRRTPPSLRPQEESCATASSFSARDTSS

Vasopressin V2 receptor (Sus scrofa), sequence (P32307 whole entry): as above

In assay [1], `CCOc1ccc(C[C@@H]2NC(=O)CC3(CCCCC3)SSC[C@H](C(=O)N3CCC[C@H]3C(=O)N[C@@H](CCCN=C(N)N)C(=O)NCC(N)=O)NC(=O)[C@@H](CC(N)=O)NC(=O)[C@H](C(C)C)NC(=O)[C@@H](Cc3ccccc3)NC2=O)cc1` yielded a K bind of 12 nM.
Still for that read-out and setting: under `CCOc1ccc(C[C@@H]2NC(=O)CC3(CCCCC3)SSC[C@H](C(=O)N[C@@H](CCCCN)C(N)=O)NC(=O)[C@@H](CCN)NC(=O)[C@H](C(C)C)NC(=O)[C@@H](Cc3ccccc3)NC2=O)cc1` stands 26 nM.
Compound `CCOc1ccc(C[C@H]2NC(=O)CC3(CCCCC3)SSC[C@@H](C(=O)N3CCC[C@H]3C(=O)N[C@@H](CCCN=C(N)N)C(N)=O)NC(=O)[C@H](CC(N)=O)NC(=O)[C@H](C(C)C)NC(=O)[C@H](Cc3ccccc3)NC2=O)cc1` yielded an ED300 in the assay with Rattus norvegicus of 9 µg/kg.
Compound `CCOc1ccc(C[C@@H]2NC(=O)CC3(CCCCC3)SSC[C@H](C(=O)N[C@H](CCCN=C(N)N)C(N)=O)NC(=O)[C@@H](CCN)NC(=O)[C@H](C(C)C)NC(=O)[C@@H](Cc3ccccc3)NC2=O)cc1` registered a K bind in assay [1] of 4.4 nM.
For the compound `CCOc1ccc(C[C@H]2NC(=O)CC3(CCCCC3)SSC[C@@H](C(=O)N3CCC[C@H]3C(=O)N[C@@H](CCCN=C(N)N)C(=O)NCC(N)=O)NC(=O)[C@H](CC(N)=O)NC(=O)[C@H](C(C)C)NC(=O)[C@H](Cc3ccccc3)NC2=O)cc1`, the ED300 with Rattus norvegicus came out at 11 µg/kg.
On to `CCOc1ccc(C[C@@H]2NC(=O)CC3(CCCCC3)SSC[C@H](C(=O)N3CCC[C@H]3C(=O)N[C@@H](CCCN=C(N)N)C(N)=O)NC(=O)[C@@H](CC(N)=O)NC(=O)[C@H](C(C)C)NC(=O)[C@@H](Cc3ccccc3)NC2=O)cc1`, for which, in assay [1], the K bind worked out at 12 nM.
On to `CCOc1ccc(C[C@H]2NC(=O)CC3(CCCCC3)SSC[C@@H](C(=O)N[C@@H](CCCNC(=N)N)C(N)=O)NC(=O)[C@H](CCN)NC(=O)[C@H](C(C)C)NC(=O)[C@H](Cc3ccccc3)NC2=O)cc1`, for which the Ki (as a rule, the dissociation constant of the complex between target and ligand, obtained from inhibition or displacement) at Vasopressin V2 receptor was found to be 2.5 nM.
